Measurements reported in ChEMBL document CHEMBL1150362, “Synthesis and in vitro evaluation of a library of modified endomorphin 1 peptides” (Bioorg Med Chem, 2008).
*1 amine or outer side, *2 acyl side, *3 side chain or, on linkers, in order; H or OH if unused. Where a SMILES comes first, the peptide text is derived from it. [ ]: non-standard residue; d: D form. The star is where a group is joined. ξ: configuration not given here. NH(β-D-Glc) = OC[C@H]1O[C@@H](N*)[C@H](O)[C@@H](O)[C@@H]1O; X1 = NC(=O)[C@H]1O[C@@H](N*)[C@H](O)[C@@H](O)[C@@H]1O; ξGly(nC16H33) = CCCCCCCCCCCCCCCCC(N)C(=O)O; Dmt = Cc1cc(O)cc(C)c1C[C@H](N)C(=O)O; ξGly(decyl) = CCCCCCCCCCC(N)C(=O)O; Suc = O=C(CCC(=O)[*:2])[*:1]; ξAoc(2) = CCCCCCC(N)C(=O)O

Key:
Mu-type opioid receptor [1] = target: T1, Mu-type opioid receptor (Homo sapiens, UniProt P35372); experiment: Displacement of [3H]DAMGO from mu opioid receptor in human SHSY5Y cells; type: cell-based, SH-SY5Y
T1 sequence (P35372 whole entry): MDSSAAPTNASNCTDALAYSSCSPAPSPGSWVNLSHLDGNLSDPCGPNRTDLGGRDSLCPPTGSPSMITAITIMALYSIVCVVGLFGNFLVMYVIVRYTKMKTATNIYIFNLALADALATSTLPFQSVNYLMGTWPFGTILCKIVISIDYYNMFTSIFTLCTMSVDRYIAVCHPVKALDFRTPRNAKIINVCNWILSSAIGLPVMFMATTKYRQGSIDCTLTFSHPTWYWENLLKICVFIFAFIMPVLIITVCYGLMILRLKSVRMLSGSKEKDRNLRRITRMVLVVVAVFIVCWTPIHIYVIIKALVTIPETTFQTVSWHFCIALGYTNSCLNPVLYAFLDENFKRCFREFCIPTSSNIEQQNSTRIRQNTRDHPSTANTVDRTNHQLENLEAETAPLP
Procedure, shortened: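 Intact SH-SY5Y cells in 24-well plates were pre-incubated in binding buffer (50 mM Tris pH 7.4, 2% BSA). Incubated with 100 pM [3H]DAMGO plus unlabelled competitor (7 concentrations, 10 pM-1 μM) for 60 min at 37°C. Nonspecific binding defined with 1 μM DAMGO. Cells washed, dissolved in 1 M NaOH and counted by scintillation. Triplicates on at least three plates; Ki from one-site competition fits.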

[2] = (§1) Metabolic stability assessed as half life in human Caco-2 cell homogenate; type: ADME, Colon; conditions: Caco-2 cell homogenate
Caco-2 [3] = experiment: (§2) Apparent permeability from apical to basolateral side of the human Caco-2 membrane; type: ADME, cell-based
Caco-2 [4] = experiment: as §1; type: ADME, Colon; conditions: Caco-2
[5] = as §2; type: ADME, cell-based
Rattus norvegicus = species: Rattus norvegicus; experiment: Selectivity for rat mu opioid receptor over rat delta opioid receptor
Procedure, shortened: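 Ratio Kiδ/Kiμ, with both Ki values from competitive displacement binding on prepared rat brain P2 synaptosome membranes. The μ site was labelled with [3H]DAMGO. Ki values are given as mean ± SE, n = 3-4.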

[6] = target: Delta-type opioid receptor (Rattus norvegicus, UniProt P33533); experiment: Displacement of […] from delta opioid receptor in rat brain membrane; type: cell membranes
Sequence of Delta-type opioid receptor (P33533 whole entry): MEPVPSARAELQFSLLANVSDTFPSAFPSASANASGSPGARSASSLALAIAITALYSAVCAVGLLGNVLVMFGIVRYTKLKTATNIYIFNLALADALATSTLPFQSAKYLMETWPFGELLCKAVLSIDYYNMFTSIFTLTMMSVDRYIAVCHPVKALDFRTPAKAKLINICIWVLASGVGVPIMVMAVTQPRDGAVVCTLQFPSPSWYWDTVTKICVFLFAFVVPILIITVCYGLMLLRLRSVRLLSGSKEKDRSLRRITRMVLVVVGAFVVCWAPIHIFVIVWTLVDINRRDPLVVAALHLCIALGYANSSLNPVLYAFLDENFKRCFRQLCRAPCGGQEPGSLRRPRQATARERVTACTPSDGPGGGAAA

Mu-type opioid receptor [7] = target: Mu-type opioid receptor (Rattus norvegicus, UniProt P33535); experiment: Displacement of [3H]DAMGO from mu opioid receptor in rat brain membrane; type: cell membranes
Sequence of Mu-type opioid receptor (Rattus norvegicus, UniProt P33535) (P33535 whole entry): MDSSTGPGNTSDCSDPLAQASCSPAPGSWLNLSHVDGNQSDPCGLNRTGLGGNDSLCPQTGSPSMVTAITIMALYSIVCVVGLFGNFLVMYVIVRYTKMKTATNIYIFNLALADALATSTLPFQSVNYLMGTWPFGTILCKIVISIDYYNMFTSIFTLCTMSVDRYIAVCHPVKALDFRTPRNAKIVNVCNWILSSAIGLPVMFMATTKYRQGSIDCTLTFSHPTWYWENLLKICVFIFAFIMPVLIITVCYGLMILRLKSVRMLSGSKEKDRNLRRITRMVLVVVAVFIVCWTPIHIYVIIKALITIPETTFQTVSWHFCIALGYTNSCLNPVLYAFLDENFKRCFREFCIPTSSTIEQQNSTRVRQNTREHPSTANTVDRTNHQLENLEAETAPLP

Mu-type opioid receptor [8] = target: T1, Mu-type opioid receptor; experiment: Agonist activity at mu opioid receptor in human SHSY5Y cells assessed as inhibition of forskolin-stimulated cAMP production at 100 nM; type: functional, cell-based; design: scale not given: the % may be the effect or the level left; conditions: SH-SY5Y
Procedure, shortened: (§3)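 SH-SY5Y cells (endogenous mu and delta opioid receptors, passages 10-20) grown in 96-well plates to 80% confluence. Peptides applied in DMEM with 30 μM forskolin for 30 min at 37°C. Lysed cells read by cAMP enzyme immunoassay (TMB, 450 nm) against a 0-3.2 pmol standard curve, expressed relative to the maximal forskolin response. Three experiments in triplicate; IC50 from concentration-response curves.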

Mu-type opioid receptor [9] = target: T1, Mu-type opioid receptor; experiment: Agonist activity at mu opioid receptor in human SHSY5Y cells assessed as inhibition of forskolin-stimulated cAMP production; type: functional, cell-based, SH-SY5Y; procedure, shortened: as §3

In the case of `CCCCCC[C@@H](N)C(=O)N[C@@H](Cc1ccc(O)cc1)C(=O)N1CCC[C@H]1C(=O)N[C@@H](Cc1c[nH]c2ccccc12)C(=O)N[C@@H](Cc1ccccc1)C(N)=O`, the Ki (Mu-type opioid receptor [1]) is reported as 2.92 nM and the half-life [2] is reported as 23.8 min.
With `Cc1cc(O)cc(C)c1C[C@H](N)C(=O)N1CCC[C@H]1C(=O)N[C@@H](Cc1c[nH]c2ccccc12)C(=O)N[C@@H](Cc1ccccc1)C(N)=O` (stereo in doubt) the Papp (Caco-2 [3]) was 0.196 ×10⁻⁷ cm/s and the t1/2 (Caco-2 [4]) was 5 min.
`CCCCCCCCCCC(NC(=O)[C@H](Cc1ccccc1)NC(=O)[C@H](Cc1c[nH]c2ccccc12)NC(=O)[C@@H]1CCCN1C(=O)[C@@H](N)Cc1ccc(O)cc1)C(N)=O` (stereo partly drawn) (H-YPWF[ξGly(decyl)]-NH2) gave a Papp A→B [5] of 0.416 ×10⁻⁶ cm/s.
`CCCCCCCCCCC(N)C(=O)N[C@@H](Cc1ccc(O)cc1)C(=O)N1CCC[C@H]1C(=O)N[C@@H](Cc1c[nH]c2ccccc12)C(=O)N[C@@H](Cc1ccccc1)C(N)=O` (stereo partly drawn) (H-[ξGly(decyl)]YPWF-NH2) gave a Ratio Ki (Rattus norvegicus) of 56, a Ki [6] of 836 nM and a Papp A→B [5] of 1.24 ×10⁻⁶ cm/s. The Ki (Mu-type opioid receptor [1]) was 15.4 nM, the Ki (Mu-type opioid receptor [7]) was 14.8 nM and the Activity (Mu-type opioid receptor [8]) was 55.4%.
For `CCCCCCCCCCCCCCCCC(N)C(=O)N[C@@H](Cc1ccc(O)cc1)C(=O)N1CCC[C@H]1C(=O)N[C@@H](Cc1c[nH]c2ccccc12)C(=O)N[C@@H](Cc1ccccc1)C(N)=O` (stereo partly drawn) (H-[ξGly(nC16H33)]YPWF-NH2), the Activity (Mu-type opioid receptor [8]) was 48.4%.
For `NC(=O)[C@H](Cc1ccccc1)NC(=O)[C@H](Cc1c[nH]c2ccccc12)NC(=O)[C@@H]1CCCN1C(=O)[C@@H](N)Cc1ccc(O)cc1` [ENDOMORPHIN-1], the Papp A→B [5] was 0.447 ×10⁻⁶ cm/s.
Molecule `CCCCCC[C@H](N)C(=O)N[C@@H](Cc1ccc(O)cc1)C(=O)N1CCC[C@H]1C(=O)N[C@@H](Cc1c[nH]c2ccccc12)C(=O)N[C@@H](Cc1ccccc1)C(N)=O` has a Ki (Mu-type opioid receptor [1]) of 3.02 nM and a half-life [2] of 23.8 min.
Work on `CCCCCCC(NC(=O)[C@H](Cc1ccccc1)NC(=O)[C@H](Cc1c[nH]c2ccccc12)NC(=O)[C@@H]1CCCN1C(=O)[C@@H](N)Cc1ccc(O)cc1)C(N)=O` (stereo partly drawn) (H-YPWF[ξAoc(2)]-NH2) yielded a Papp A→B [5] of 0.823 ×10⁻⁶ cm/s, a Ki (Mu-type opioid receptor [1]) of 121 nM and an Activity (Mu-type opioid receptor [8]) of 15.9%. It also gave a half-life [2] of 3.5 min.
Molecule `CCCCCCC(N)C(=O)N[C@@H](Cc1c(C)cc(O)cc1C)C(=O)N1CCC[C@H]1C(=O)N[C@@H](Cc1c[nH]c2ccccc12)C(=O)N[C@@H](Cc1ccccc1)C(N)=O` (stereo partly drawn) (H-[ξAoc(2)][Dmt]PWF-NH2) has an IC50 (Mu-type opioid receptor [9]) of 0.32 nM, a Ki (Mu-type opioid receptor [1]) of 0.081 nM and an Activity (Mu-type opioid receptor [8]) of 84.3%.
`NC(=O)[C@H]1O[C@@H](NC(=O)[C@H](Cc2ccccc2)NC(=O)[C@H](Cc2c[nH]c3ccccc23)NC(=O)[C@@H]2CCCN2C(=O)[C@@H](N)Cc2ccc(O)cc2)[C@H](O)[C@@H](O)[C@@H]1O` gave a Ki (Mu-type opioid receptor [1]) of 151 nM, an Activity (Mu-type opioid receptor [8]) of 31.5% and a half-life [2] of 4.3 min.
For `NC(=O)[C@H](Cc1ccccc1)NC(=O)[C@H](Cc1c[nH]c2ccccc12)NC(=O)[C@@H]1CCCN1C(=O)[C@H](Cc1ccc(O)cc1)NC(=O)CCC(=O)N[C@@H]1O[C@H](CO)[C@@H](O)[C@H](O)[C@H]1O`, the Ratio Ki (Rattus norvegicus) was 55, the Ki [6] was 6320 nM and the Papp A→B [5] was 0.545 ×10⁻⁶ cm/s. The Ki (Mu-type opioid receptor [1]) was 115 nM, the Ki (Mu-type opioid receptor [7]) was 115 nM and the half-life [2] was 38 min.
Work on `CCCCCCC(N)C(=O)N[C@@H](Cc1ccc(O)cc1)C(=O)N1CCC[C@H]1C(=O)N[C@@H](Cc1c[nH]c2ccccc12)C(=O)N[C@@H](Cc1ccccc1)C(=O)N[C@@H]1O[C@H](C(N)=O)[C@@H](O)[C@H](O)[C@H]1O` (stereo partly drawn) (H-[ξAoc(2)]YPWF-X1) yielded a Papp A→B [5] of 1.62 ×10⁻⁶ cm/s, a Ki (Mu-type opioid receptor [1]) of 148 nM and an Activity (Mu-type opioid receptor [8]) of 36.2%. For the same molecule, the half-life [2] was 75 min.
`Cc1cc(O)cc(C)c1C[C@H](N)C(=O)N1CCC[C@H]1C(=O)N[C@@H](Cc1c[nH]c2ccccc12)C(=O)N[C@@H](Cc1ccccc1)C(N)=O` (stereo in doubt; 13) [listing 1 of 2 here] gave a Ratio Ki (Rattus norvegicus) of 75.
`Cc1cc(O)cc(C)c1C[C@H](N)C(=O)N1CCC[C@H]1C(=O)N[C@@H](Cc1c[nH]c2ccccc12)C(=O)N[C@@H](Cc1ccccc1)C(N)=O` (stereo in doubt; 13) [listing 2 of 2 here] gave a Ki [6] of 5 nM, an IC50 (Mu-type opioid receptor [9]) of 0.43 nM and a Papp (Caco-2 [3]) of 5.04 ×10⁻⁷ cm/s. For the same molecule, the Ki (Mu-type opioid receptor [1]) was 0.059 nM, the Ki (Mu-type opioid receptor [7]) was 0.067 nM and the t1/2 (Caco-2 [4]) was 13.5 min.
Molecule `CCCCCCC(NC(=O)[C@H](Cc1ccccc1)NC(=O)[C@H](Cc1c[nH]c2ccccc12)NC(=O)[C@@H]1CCCN1C(=O)[C@H](Cc1ccc(O)cc1)NC(=O)CCC(=O)N[C@@H]1O[C@H](CO)[C@@H](O)[C@H](O)[C@H]1O)C(N)=O` (stereo partly drawn) ({NH(β-D-Glc)-Suc}-YPWF[ξAoc(2)]-NH2) has a Papp A→B [5] of 1.14 ×10⁻⁶ cm/s, a Ki (Mu-type opioid receptor [1]) of 266 nM and a half-life [2] of 33 min.
`CCCCCCC(N)C(=O)N[C@@H](Cc1ccc(O)cc1)C(=O)N1CCC[C@H]1C(=O)N[C@@H](Cc1c[nH]c2ccccc12)C(=O)N[C@@H](Cc1ccccc1)C(N)=O` (stereo partly drawn) gave a Ratio Ki (Rattus norvegicus) of 614, a Ki [6] of 1760 nM and an IC50 (Mu-type opioid receptor [9]) of 26.3 nM. It also gave a Papp A→B [5] of 3.54 ×10⁻⁶ cm/s, a Ki (Mu-type opioid receptor [1]) of 2.15 nM and a Ki (Mu-type opioid receptor [7]) of 2.86 nM. For the same molecule, the Activity (Mu-type opioid receptor [8]) was 65.4% and the half-life [2] was 23.2 min.
